Only a selection was taken, and hits are over-represented in it overall.
PTEN del growth: growth suppression of PTEN-null HCT116, primary screen, cell-based, CellTiter-Glo | HCT116 PTEN-null viability, 60 h; hits give low values | viability, % at 10 µM | actives 1.2% (n = 140,000) | AID 827, 2007;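 active = viability at or below a set limit, 4 SD under the median of all tested compounds, cut at about 3.7% in these data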;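 note: PTEN knockout HCT116 line with beta catenin targeted HCT116 as companion control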
H69AR growth 86K: proliferation blockers of H69AR lung cancer cells, primary screen, cell-based, human, 86K library | actives 6% (n = 85,000) | viability, % at 10 µM | H69AR lung tumor viability, ATP luminescence, 72 h; hits give low values;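 active = viability at or below 40%; inactive = viability above 40%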;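 note: multidrug resistant small cell line overexpressing MRP-1 efflux transporter; 100% = mean luminescence of untreated control wells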
Lung fibro prol: antiproliferative effect on LL 47 fibroblasts – human, LL 47 cells, CellTiter-Glo luminescence, primary screen | LL 47 human lung fibroblast viability, ATP luminescence; hits give low values | viability, % at 10 µM | actives 1.1% (n = 85,000);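 active = viability at or below 50% in the single dose screen; inactive = viability above 50%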;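 note: compound exposure lasted 72 h before the ATP readout; 100% = median luminescence of untreated cell-only wells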
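Test system: LL 47 human lung fibroblasts / Quantity: 1,150 cells in each well / Medium: IMEM growth medium with 15% fetal bovine serum / Incubation: 72 h compound exposure at 37 °C after overnight plating / Detection: CellTiter-Glo luminescence measuring cellular ATP / Read-out: % viability versus median cells-only luminescence / Benchmarks: cell-only wells, no compound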
HCT116 bCat-KO: primary screen for growth suppressors in beta-catenin knockout HCT116 cells (colon tumor, human). AID 818, 2007. actives 1.5% (n = 140,000). viability, % at 10 µM. HCT116 beta-catenin knockout viability, CellTiter-Glo, 60 h; hits give low values;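 active = viability at or under a set limit, the compound median less 4 SD, cut at about 6% in these data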;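 note: 0% = Hyamine 1622 control at 20 µM and 100% = untreated cell control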
HUVEC prolif 384: inhibitors of HUVEC proliferation, primary screen, cell-based, 384-well; CellTiter-Glo luminescence, 72 h; hits give low values; viability, % at 10 µM (by protocol); actives 1.1% (n = 86,000); AID 648, 2007;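 active = viability at or below 30%; inactive = viability above 30%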;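 note: 100% = median luminescence of DMSO-only cell control wells on each plate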
An asterisk follows results filed as active; nt = no result given.

SMILES	PTEN del growth	H69AR growth 86K	Lung fibro prol	HCT116 bCat-KO	HUVEC prolif 384
CCCSc1nc2c(=O)[nH][nH]c(=O)c2n1Cc1ccccc1	100	98	97	99	95
CC(C(=O)Nc1ccccc1-c1ccccc1)N1CCN(S(=O)(=O)c2ccccc2)CC1 (stereo not drawn)	86	nt	nt	84	nt
COc1ccc(Cl)cc1NC(=O)CSc1nnc(CN2CCOCC2)n1-c1ccc(Cl)cc1	34	52	86	46	75
O=C(NCc1ccc(C(F)(F)F)cc1)C1CC(c2c(Cl)cccc2Cl)=NO1 (stereo not drawn)	80	nt	nt	92	nt
Cc1cc(N2CCN(c3ccccc3)CC2)nc(-n2nc(C)cc2C)n1	33	9.3*	96	50	108
Cc1ccc(Cn2c(=S)[nH]c3ccc(N4CCOCC4)cc3c2=O)o1	76	5.8*	46*	85	76
Cc1nc(Nc2nc(-c3ccccc3)cc(=O)[nH]2)nc2ccccc12	nt	14*	13*	nt	5.0*
COc1ccccc1OCC(=O)OC/C(O)=C(\C#N)c1nc2ccccc2[nH]1	2.2*	nt	nt	5.5*	nt
COC(=O)/C=C1/S/C(=N/N=C/c2ccc(N(C)C)cc2)NC1=O	93	nt	nt	82	nt
Cc1cc(NC(=O)c2c(F)cccc2F)n(-c2nc3ccccc3[nH]2)n1	14	36*	85	18	72
Cc1ccc(NCC(=O)N/N=C\c2ccc([N+](=O)[O-])o2)cc1	9	nt	nt	5.8*	nt
CCN1CCN(CC(=O)Nc2sc3c(c2C#N)CCC(C)C3)CC1 (stereo not drawn)	1.5*	32*	92	1.4*	79
CCOc1cc(CNCCc2ccc(S(N)(=O)=O)cc2)ccc1OCc1ccc(Cl)cc1	1.7*	nt	nt	1.4*	nt
COC(=O)c1cc(OC)c(OC)cc1NC(=O)c1c(-c2ccccc2Cl)noc1C	58	35*	nt	79	89
O=C(CCCCn1c(=O)c2ccccc2n(Cc2ccc(Cl)cc2)c1=O)NCc1ccco1	42	16*	54	53	52
O=C1CCCc2[nH]nc(-c3cccnc3)c21	96	99	94	104	95
CCOC(=O)c1c2ccc(OCC(=O)N/N=C/c3ccc(Cl)cc3)cc2n2ccccc12	2.3*	nt	nt	1.8*	nt
CC1OC23CCCCC2C(C#N)(C(=N)O3)C1(C#N)C#N (stereo not drawn)	95	66	98	100	94
CCN(CC)c1ccc(/C=C2\C(=O)N(c3ccc([N+](=O)[O-])cc3)N=C2N2CCOCC2)cc1	nt	105	104	nt	94
COc1ccc(Nc2ccc(N3C(=O)CCCC3=O)cc2[N+](=O)[O-])c(OC)c1	90	nt	nt	100	nt
COc1ccc(C(=O)Oc2c(CN3CCOCC3)cc(Cl)c3cccnc23)cc1OC	nt	1.5*	7.2*	nt	80
O=C(Cc1ccc(-n2cccc2)cc1)NCc1cccs1	23	29*	61	18	67
CC(=O)Nc1cccc(NC(=O)Cc2nc(-c3ccccc3)sc2-c2ccc(C)cc2)c1	1.4*	nt	nt	10	nt
O=C1CCc2cc(S(=O)(=O)N3CCC(C(=O)NC4CCCCCCC4)CC3)ccc2N1	98	89	94	89	88
CN(CCOc1ccc(-c2ccn(S(=O)(=O)c3cccc4ccccc34)n2)cc1)c1ccccn1	82	nt	nt	85	nt
SMILES	PTEN del growth	H69AR growth 86K	Lung fibro prol	HCT116 bCat-KO	HUVEC prolif 384
Cc1nc(SCC(=O)c2ccccc2)c(C#N)c(-c2ccco2)c1C(=O)NCc1ccco1	43	71	100	57	82
COc1ccccc1CCC(=O)Nc1nc2ccccc2[nH]1	8	21*	91	7	90
CCc1cccc(NC(=O)CSCc2cc(=O)[nH][nH]2)c1	98	92	96	107	91
COC(=O)COc1ccc(S(=O)(=O)Nc2ccc3c(c2)OCO3)cc1	99	85	76	93	65
COc1cc(/C=C(/C(=O)c2cccs2)c2nc3ccccc3[nH]2)ccc1O	2.0*	2.0*	11*	3.8*	38
Cc1cc2nc(C)n(CCCN)c2cc1C	70	13*	73	60	93
COc1cccc(-c2nc(CS(=O)(=O)c3ccccc3)no2)c1	102	nt	nt	97	nt
O=C(NCc1cccnc1)C(=O)NCC1OCCCN1S(=O)(=O)c1ccccc1 (stereo not drawn)	88	nt	nt	100	nt
COC(=O)c1cc(OC)c(OC)cc1NC(=O)c1c(C)noc1C	nt	89	97	nt	97
OCCN1CCN(c2nc(-c3ccccc3)c3cc(Cl)ccc3n2)CC1	71	8.3*	94	73	34
O=C(OCn1ncc(Br)c(Br)c1=O)c1c(F)cccc1F	1.5*	1.0*	2.0*	1.4*	2.0*
CC1=CC(C)(C)N2C(=O)C3(C(C#N)=C(N)Oc4cc(O)ccc43)c3c(C)c(C)cc1c32 (stereo not drawn)	47	4.4*	78	62	4.8*
COc1cc(/C=C2/C(=N)N3C=CSC3=NC2=O)ccc1OCCCOc1ccccc1C	86	6.1*	66	82	15*
O=C(COC(=O)c1ccccc1Nc1cccc(C(F)(F)F)c1)NCc1ccco1	72	84	94	65	100
CCOc1ccc2noc3c2c1C(=O)c1ccccc1-3	76	nt	nt	78	nt
N#CC1=C(N)Oc2cc3ccccc3cc2C1c1cccs1 (stereo not drawn)	38	21*	86	52	59
O=C(NCc1ccccc1)C(=O)NCC1COc2ccccc2O1 (stereo not drawn)	24	29*	56	24	54
O=C(CCC1CCCCC1)N1CCN(Cc2ccc3c(c2)OCO3)CC1	84	83	86	92	87
c1ccc2c(-c3ccncc3)c[nH]c2c1	93	85	106	94	82
Cc1ccc(NC(=O)CSc2nnc(Cn3c(=O)sc4ccccc43)n2C)cc1Cl	95	29*	99	85	44
Cc1ccc2oc(C(=O)Nc3c(C)n(C)n(-c4ccccc4)c3=O)c(C)c2c1	nt	102	108	nt	102
S=C(NC1CCCCC1)N(CCc1ccccc1)CCc1ccccc1	67	nt	nt	75	nt
CCCCc1cc(=O)oc2cc(OCC(=O)N3CCc4ccccc43)ccc12	99	29*	104	94	55
O=C(CN1CCC(n2nnc3cc(F)ccc32)CC1)Nc1ccccc1N1CCOCC1	73	84	91	80	103
COCCCN1C(=O)c2[nH]nc(-c3ccccc3O)c2C1c1ccc(Cl)cc1 (stereo not drawn)	36	nt	89	42	89
SMILES	PTEN del growth	H69AR growth 86K	Lung fibro prol	HCT116 bCat-KO	HUVEC prolif 384
COc1cc2c(cc1NC(=O)CN1CCN(S(=O)(=O)c3ccccc3F)CC1)oc1ccccc12	75	40*	67	78	40
COc1cc(/C(C)=N/NC(=O)Cc2c(C)[nH][nH]c2=O)ccc1O	98	nt	nt	84	nt
COc1ccc(Cl)cc1NC(=O)c1cccnc1	112	100	104	94	108
O=C1c2ccccc2-c2onc3c(Oc4ccccc4)cc(O)c1c23	77	25*	89	68	63
CCCC(=O)Nc1sc2c(c1C#N)CCCCC2	1.0*	99	100	0.9*	82
CCOC(=O)N1CCC(n2c(SCC(=O)NCc3ccccc3)nc3ccccc3c2=O)CC1	63	57	91	68	96
Cc1ccsc1C1NC(=O)c2ccccc2N1 (stereo not drawn)	74	23*	88	72	63
CC1Cc2ccccc2N1C(=O)c1cc2c(=O)n3ccccc3nc2n1C (stereo not drawn)	41	13*	92	61	52
